According to ChEMBL document CHEMBL3352189 (J Med Chem, 2014):
pEC50: −log10 of the molar value.

How the values were obtained:
[1] = tested on: Venezuelan equine encephalitis virus; assay: Antiviral activity against Venezuelan equine encephalitis virus TC83 infected in C3H/HeN mouse assessed as mouse survival at […], ip BID for 4 days dosed 4 hrs before viral infection (reference value: 14%); assay type: functional; settings: route intraperitoneal
[2] = tested on: Mus musculus; assay: Toxicity in Venezuelan equine encephalitis virus TC83 infected C3H/HeN mouse assessed as body weight loss at 5 mg/kg/day, ip BID for 4 days; assay type: organism-based; parameters: route intraperitoneal; settings: in vivo, 96 h
[3] = tested on: Mus musculus; assay: Toxicity in Venezuelan equine encephalitis virus TC83 infected C3H/HeN mouse assessed as body weight loss at 40 mg/kg/day, ip BID for 4 days; assay type: organism-based; parameters: route intraperitoneal; settings: in vivo, 96 h
[4] = tested on: Mus musculus; assay: Toxicity in Venezuelan equine encephalitis virus TC83 infected C3H/HeN mouse assessed as induction of lethargy at 5 mg/kg/day, ip BID for 4 days; assay type: organism-based; parameters: route intraperitoneal; settings: in vivo, 96 h
[5] = tested on: Mus musculus; assay: Toxicity in Venezuelan equine encephalitis virus TC83 infected C3H/HeN mouse assessed as induction of hunched posture at 5 mg/kg/day, ip BID for 4 days; assay type: organism-based; parameters: route intraperitoneal; settings: in vivo, 96 h
[6] = target: Adenosine receptor A1 (Homo sapiens) (UniProt P30542); assay: Displacement of [3H]DPCPX from human adenosine A1 receptor at 10 uM
[7] = target: Alpha-1A adrenergic receptor (Rattus norvegicus) (UniProt P43140); assay: Displacement of [3H]prazosin from rat adrenergic alpha1A receptor at 10 uM
[8] = target: Alpha-1B adrenergic receptor (Rattus norvegicus) (UniProt P15823); assay: Displacement of [3H]prazosin from rat adrenergic alpha1B receptor at 10 uM
[9] = target: Alpha-1D adrenergic receptor (Homo sapiens) (UniProt P25100); assay: Displacement of [3H]prazosin from human adrenergic alpha1D receptor at 10 uM
[10] = target: Beta-2 adrenergic receptor (Homo sapiens) (UniProt P07550); assay: Displacement of [3H]CGP-12177 from human adrenergic beta2 receptor at 10 uM
[11] = species: Rattus norvegicus; assay: Displacement of [125I]omega-Conotoxin GVIA from rat N-type calcium channel at 10 uM
[12] = target: D(2) dopamine receptor (Homo sapiens) (UniProt P14416); assay: Displacement of [3H]spiperone from human dopamine D2S receptor at 10 uM
[13] = target: D(3) dopamine receptor (Homo sapiens) (UniProt P35462); assay: Displacement of [3H]spiperone from human dopamine D3 receptor at 10 uM
[14] = target: Estrogen receptor (Homo sapiens) (UniProt P03372); assay: Displacement of [3H]estradiol from human ERalpha at 10 uM
[15] = target: GABA-A receptor; anion channel (Homo sapiens) (UniProt P14867+P47870+P18507+P28472+P48169+Q99928+Q9UN88+P34903+O00591+O14764+Q8N1C3+P18505+P78334+P47869+P31644+Q16445); assay: Displacement of ABC from rat GABAA receptor central muscimol site at 10 uM; assay type: protein-complex assay; settings: target entry is the homologue from another species
[16] = target: Glucocorticoid receptor (Homo sapiens) (UniProt P04150); assay: Displacement of [3H]dexamethasone from human glucocorticoid receptor at 10 uM
[17] = target: Glutamate NMDA receptor (Rattus norvegicus) (UniProt P35439+Q00959+Q00960+Q00961+Q62645+Q8VHN2+Q9R1M7); assay: Displacement of [3H]MDL 105,519 from rat NMDA receptor glycine binding site binding site at 10 uM; assay type: protein-complex assay
[18] = target: Histamine H1 receptor (Homo sapiens) (UniProt P35367); assay: Displacement of [3H]pyrilamine from human histamine H1 receptor at 10 uM
[19] = species: Mus musculus; assay: Displacement of [125I]interleukin-1beta from mouse IL1 receptor at 10 uM
[20] = target: Cysteinyl leukotriene receptor 1 (Homo sapiens) (UniProt Q9Y271); assay: Displacement of [3H]LTD4 from human CysLT1 receptor at 10 uM
[21] = target: Neuronal acetylcholine receptor (Rattus norvegicus) (UniProt P04757+P09483+P12389+P12390+P12392+P43144+Q9JLB5+P12391+P43143+P20420+Q05941); assay: Displacement of [125I]epibatidine from human nAchR at 10 uM; assay type: protein-complex assay
[22] = target: Acetylcholine receptor subunit alpha (Homo sapiens) (UniProt P02708); assay: Displacement of [125I]alpha-Bungarotoxin from human nAchR alpha1 bungarotoxin binding site at 10 uM
[23] = target: Kappa-type opioid receptor (Homo sapiens) (UniProt P41145); assay: Displacement of [3H]diprenorphine from human kappa opiate receptor at 10 uM
[24] = species: Mus musculus; assay: Displacement of [3H]PDBu from mouse phorbol ester receptor at 10 uM
[25] = target: Platelet-activating factor receptor (Homo sapiens) (UniProt P25105); assay: Displacement of [3H]PAF from human PAF receptor at 10 uM
[26] = tested on: Cricetinae; assay: Displacement of [3H]glyburide from hamster KATP channel at 10 uM
[27] = species: Oryctolagus cuniculus; assay: Displacement of [3H]alpha,beta-methylene-ATP from rabbit P2X channel at 10 uM
[28] = target: 5-hydroxytryptamine receptor 1A (Homo sapiens) (UniProt P08908); assay: Displacement of [3H]8-OH-DPAT from human 5HT1A receptor at 10 uM
[29] = target: 5-hydroxytryptamine receptor 3A (Homo sapiens) (UniProt P46098); assay: Displacement of [3H]GR-65630 from human 5HT3 receptor at 10 uM
[30] = target: Sodium-dependent noradrenaline transporter (Homo sapiens) (UniProt P23975); assay: Displacement of [125I]RTI-55 from human NET at 10 uM
[31] = target: Sodium-dependent serotonin transporter (Homo sapiens) (UniProt P31645); assay: Displacement of [3H]paroxetine from human SERT at 10 uM
[32] = tested on: Venezuelan equine encephalitis virus; assay: Antiviral activity against Venezuelan equine encephalitis virus TrD infected in Vero 76 cells assessed as reduction in virus-induced cytopathic effect after 2 days by Celltiter-Glo reagent based assay; assay type: functional, organism-based; settings: Vero 76, 48 h
[33] = tested on: Venezuelan equine encephalitis virus; assay: Antiviral activity against Venezuelan equine encephalitis virus TC83 infected in Vero 76 cells assessed as reduction in viral titer by crystal violet staining based microplaque assay relative to untreated control; assay type: functional, organism-based; settings: TC83, Vero 76
[34] = Stability in 1:1 PBS/acetonitrile assessed as parent compound remaining; assay type: physicochemical; settings: buffer
Method in brief: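 Aqueous stability measured after 48 h incubation, in PBS pH 7.4 or in 1:1 PBS/acetonitrile; reported as % parent remaining.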

[35] = Protein binding in human plasma at 10 uM; assay type: ADME, cell-free; settings: read-out: PPB (converted)
[36] = tested on: Liver; assay: Stability in mouse liver microsomes as parent compound remaining; assay type: ADME
Method in brief: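 Mouse hepatic microsomes incubated for 1 h; reported as % parent remaining.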

[37] = Drug concentration in C57BL/6 mouse brain at 10 mg/kg, ip administered as single dose measured after 120 mins by LC/MS analysis based RACE assay; assay type: ADME, organism-based; parameters: dose 10 mg/kg, route intraperitoneal; settings: read-out: Drug uptake
Method in brief: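 Brain tissue taken at the terminal 120 min point after one intraperitoneal dose (1, 5 or 10 mg/kg) in C57BL/6 mice, 3 per group, with a vehicle cohort. Drug level measured by LC/MS, averaging two injections per sample; reported as mean ± standard deviation, μM.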

Estrogen receptor (Homo sapiens), sequence (P03372 whole entry): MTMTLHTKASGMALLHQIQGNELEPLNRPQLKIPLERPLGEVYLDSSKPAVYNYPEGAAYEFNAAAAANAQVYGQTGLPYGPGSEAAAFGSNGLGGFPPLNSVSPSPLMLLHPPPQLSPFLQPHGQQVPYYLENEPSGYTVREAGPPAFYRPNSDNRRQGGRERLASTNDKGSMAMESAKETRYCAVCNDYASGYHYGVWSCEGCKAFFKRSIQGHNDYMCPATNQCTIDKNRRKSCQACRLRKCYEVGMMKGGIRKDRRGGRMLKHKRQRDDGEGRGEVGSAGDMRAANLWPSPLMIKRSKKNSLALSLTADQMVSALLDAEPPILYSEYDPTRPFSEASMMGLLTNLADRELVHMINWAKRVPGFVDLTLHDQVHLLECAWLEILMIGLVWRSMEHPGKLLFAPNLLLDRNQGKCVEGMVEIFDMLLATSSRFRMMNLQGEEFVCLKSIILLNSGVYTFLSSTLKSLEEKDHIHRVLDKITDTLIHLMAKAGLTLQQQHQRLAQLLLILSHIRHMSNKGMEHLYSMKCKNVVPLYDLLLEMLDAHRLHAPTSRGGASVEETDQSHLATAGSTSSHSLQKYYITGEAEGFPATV
Sodium-dependent serotonin transporter (Homo sapiens), sequence (P31645 whole entry, looked up): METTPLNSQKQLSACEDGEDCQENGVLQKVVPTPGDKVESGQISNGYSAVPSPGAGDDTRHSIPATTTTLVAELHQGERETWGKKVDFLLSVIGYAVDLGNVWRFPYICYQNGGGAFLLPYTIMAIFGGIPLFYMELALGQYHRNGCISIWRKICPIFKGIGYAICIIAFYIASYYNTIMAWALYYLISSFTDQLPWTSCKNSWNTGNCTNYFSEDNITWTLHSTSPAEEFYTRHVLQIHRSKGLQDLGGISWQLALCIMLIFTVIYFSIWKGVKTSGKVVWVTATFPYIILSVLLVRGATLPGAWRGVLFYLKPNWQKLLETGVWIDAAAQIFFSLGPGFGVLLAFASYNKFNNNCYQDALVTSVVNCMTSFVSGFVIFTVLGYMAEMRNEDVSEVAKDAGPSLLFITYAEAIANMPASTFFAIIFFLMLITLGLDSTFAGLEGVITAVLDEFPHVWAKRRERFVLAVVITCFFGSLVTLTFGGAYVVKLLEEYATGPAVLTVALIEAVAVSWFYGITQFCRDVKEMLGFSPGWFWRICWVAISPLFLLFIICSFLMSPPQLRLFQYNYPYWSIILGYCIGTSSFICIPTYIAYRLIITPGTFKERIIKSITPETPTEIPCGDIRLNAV
Alpha-1D adrenergic receptor (Homo sapiens), sequence (P25100 whole entry): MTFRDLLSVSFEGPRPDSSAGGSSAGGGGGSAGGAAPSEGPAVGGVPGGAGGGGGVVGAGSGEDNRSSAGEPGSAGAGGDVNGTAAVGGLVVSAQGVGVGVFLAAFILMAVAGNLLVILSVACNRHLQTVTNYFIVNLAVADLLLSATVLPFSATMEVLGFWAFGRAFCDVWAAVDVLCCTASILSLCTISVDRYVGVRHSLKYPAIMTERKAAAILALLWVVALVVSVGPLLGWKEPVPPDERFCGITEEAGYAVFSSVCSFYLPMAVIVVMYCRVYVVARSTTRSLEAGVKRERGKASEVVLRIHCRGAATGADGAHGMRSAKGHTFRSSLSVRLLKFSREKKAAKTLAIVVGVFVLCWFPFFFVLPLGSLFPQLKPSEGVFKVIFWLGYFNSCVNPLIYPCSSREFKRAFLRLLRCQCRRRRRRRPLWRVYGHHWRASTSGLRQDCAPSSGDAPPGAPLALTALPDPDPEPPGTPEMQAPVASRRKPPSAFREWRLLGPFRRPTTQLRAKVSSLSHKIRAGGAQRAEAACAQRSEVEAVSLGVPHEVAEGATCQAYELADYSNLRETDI
Acetylcholine receptor subunit alpha (Homo sapiens), sequence (P02708 whole entry): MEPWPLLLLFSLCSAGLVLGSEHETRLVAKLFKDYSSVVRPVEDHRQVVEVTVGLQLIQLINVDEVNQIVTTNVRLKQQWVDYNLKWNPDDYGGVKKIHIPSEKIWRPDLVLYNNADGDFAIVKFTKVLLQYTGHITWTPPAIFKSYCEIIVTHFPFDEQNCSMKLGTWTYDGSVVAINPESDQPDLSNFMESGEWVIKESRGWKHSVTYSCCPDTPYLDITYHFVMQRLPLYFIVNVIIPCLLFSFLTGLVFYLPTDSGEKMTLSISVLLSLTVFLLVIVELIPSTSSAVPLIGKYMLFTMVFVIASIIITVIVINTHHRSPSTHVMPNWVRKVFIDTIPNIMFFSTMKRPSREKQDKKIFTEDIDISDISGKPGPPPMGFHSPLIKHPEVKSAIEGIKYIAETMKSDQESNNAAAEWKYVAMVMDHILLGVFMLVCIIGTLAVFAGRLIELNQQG
Alpha-1B adrenergic receptor (Rattus norvegicus), sequence (P15823 whole entry): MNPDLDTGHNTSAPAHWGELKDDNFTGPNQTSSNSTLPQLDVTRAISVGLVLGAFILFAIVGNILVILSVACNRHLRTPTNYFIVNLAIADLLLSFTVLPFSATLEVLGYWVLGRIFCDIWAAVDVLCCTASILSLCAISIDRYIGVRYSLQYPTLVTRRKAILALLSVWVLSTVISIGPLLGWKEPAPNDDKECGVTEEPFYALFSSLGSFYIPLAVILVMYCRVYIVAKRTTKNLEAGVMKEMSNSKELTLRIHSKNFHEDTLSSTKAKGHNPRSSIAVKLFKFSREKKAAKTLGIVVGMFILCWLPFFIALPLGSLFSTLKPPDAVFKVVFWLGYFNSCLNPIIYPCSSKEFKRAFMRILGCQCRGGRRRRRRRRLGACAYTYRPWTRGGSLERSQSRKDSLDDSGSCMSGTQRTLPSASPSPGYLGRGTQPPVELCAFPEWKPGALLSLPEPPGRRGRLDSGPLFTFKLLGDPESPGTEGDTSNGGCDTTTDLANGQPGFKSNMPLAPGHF
5-hydroxytryptamine receptor 3A (Homo sapiens), sequence (P46098 whole entry): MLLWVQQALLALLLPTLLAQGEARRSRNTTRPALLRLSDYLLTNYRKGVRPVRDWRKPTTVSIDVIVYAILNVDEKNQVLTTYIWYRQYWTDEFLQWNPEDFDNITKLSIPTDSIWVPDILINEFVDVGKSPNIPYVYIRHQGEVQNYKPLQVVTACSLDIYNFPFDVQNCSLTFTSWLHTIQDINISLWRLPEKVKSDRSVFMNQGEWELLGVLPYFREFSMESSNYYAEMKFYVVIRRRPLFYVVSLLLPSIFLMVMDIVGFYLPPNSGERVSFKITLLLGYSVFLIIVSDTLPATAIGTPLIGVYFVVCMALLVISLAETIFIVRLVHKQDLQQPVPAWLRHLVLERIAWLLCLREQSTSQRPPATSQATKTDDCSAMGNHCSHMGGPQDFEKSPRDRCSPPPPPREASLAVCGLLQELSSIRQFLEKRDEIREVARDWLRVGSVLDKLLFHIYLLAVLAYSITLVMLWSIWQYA
D(3) dopamine receptor (Homo sapiens), sequence (P35462 whole entry): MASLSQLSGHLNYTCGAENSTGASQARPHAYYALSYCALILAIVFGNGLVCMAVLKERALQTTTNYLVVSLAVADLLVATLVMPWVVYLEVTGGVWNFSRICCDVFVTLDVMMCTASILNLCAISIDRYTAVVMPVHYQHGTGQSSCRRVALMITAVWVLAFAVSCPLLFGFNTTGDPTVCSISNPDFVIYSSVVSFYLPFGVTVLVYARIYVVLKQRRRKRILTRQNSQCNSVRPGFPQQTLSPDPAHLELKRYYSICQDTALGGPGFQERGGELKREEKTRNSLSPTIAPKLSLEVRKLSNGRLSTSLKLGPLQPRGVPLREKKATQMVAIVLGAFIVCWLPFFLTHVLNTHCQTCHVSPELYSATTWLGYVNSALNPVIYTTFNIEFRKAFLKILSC
Histamine H1 receptor (Homo sapiens), sequence (P35367 whole entry): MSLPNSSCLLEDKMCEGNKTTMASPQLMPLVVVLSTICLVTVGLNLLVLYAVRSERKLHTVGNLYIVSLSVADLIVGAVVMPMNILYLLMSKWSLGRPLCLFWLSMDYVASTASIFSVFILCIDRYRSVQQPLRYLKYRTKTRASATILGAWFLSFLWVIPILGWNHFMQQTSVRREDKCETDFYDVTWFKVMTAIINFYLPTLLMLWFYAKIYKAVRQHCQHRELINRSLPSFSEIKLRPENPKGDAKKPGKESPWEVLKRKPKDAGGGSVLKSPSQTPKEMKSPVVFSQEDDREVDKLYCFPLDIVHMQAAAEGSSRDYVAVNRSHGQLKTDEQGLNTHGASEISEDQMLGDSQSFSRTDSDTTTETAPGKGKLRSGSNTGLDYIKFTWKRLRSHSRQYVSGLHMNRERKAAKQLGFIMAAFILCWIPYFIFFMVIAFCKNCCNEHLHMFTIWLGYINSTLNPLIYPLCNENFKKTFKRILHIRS
Adenosine receptor A1 (Homo sapiens), sequence (P30542 whole entry): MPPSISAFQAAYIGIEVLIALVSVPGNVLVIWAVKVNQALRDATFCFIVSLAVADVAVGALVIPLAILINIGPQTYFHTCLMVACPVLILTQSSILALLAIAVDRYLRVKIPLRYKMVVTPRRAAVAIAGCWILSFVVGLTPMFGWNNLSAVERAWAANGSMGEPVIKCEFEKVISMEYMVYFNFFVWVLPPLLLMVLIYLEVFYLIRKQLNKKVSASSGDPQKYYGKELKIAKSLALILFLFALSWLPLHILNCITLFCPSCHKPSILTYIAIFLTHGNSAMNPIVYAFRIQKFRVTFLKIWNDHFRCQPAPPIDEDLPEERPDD
Kappa-type opioid receptor (Homo sapiens), sequence (P41145 whole entry): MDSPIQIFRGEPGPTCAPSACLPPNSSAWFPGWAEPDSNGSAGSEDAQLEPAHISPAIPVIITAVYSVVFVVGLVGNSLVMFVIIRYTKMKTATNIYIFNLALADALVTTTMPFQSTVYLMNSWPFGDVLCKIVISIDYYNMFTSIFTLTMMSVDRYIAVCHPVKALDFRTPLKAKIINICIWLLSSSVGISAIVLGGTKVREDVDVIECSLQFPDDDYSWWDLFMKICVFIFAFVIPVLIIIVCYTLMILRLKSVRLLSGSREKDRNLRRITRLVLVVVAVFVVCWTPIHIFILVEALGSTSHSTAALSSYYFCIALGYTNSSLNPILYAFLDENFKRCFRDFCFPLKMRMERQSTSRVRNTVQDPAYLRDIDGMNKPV

In the case of `CN1CCN(C)/C(=N/c2ccc([N+](=O)[O-])cc2C(=O)Nc2ccccc2)C1`, the survival at […] [1] was 127%, the Activity [2] was “Non-toxic” and the Activity [3] was “Non-toxic”. For the same compound, the Activity [4] was “Non-toxic”, the Activity [5] was “Non-toxic” and the inhibition [6] was 20.4%. The inhibition [7] was 4.41%, the inhibition [8] was -1.17% and the inhibition [9] was -7.82%. It also gave an inhibition [10] of 6.39%, an inhibition [11] of 22.7% and an inhibition [12] of 9.08%. The inhibition [13] was -1.53%, the inhibition [14] was 10% and the inhibition [15] was 0.52%. The inhibition [16] was 10.2%, the inhibition [17] was 12.9% and the inhibition [18] was 12.3%. It also gave an inhibition [19] of 3.11%, an inhibition [20] of 10.9% and an inhibition [21] of 10.8%. For the same compound, the inhibition [22] was 0.62%, the inhibition [23] was 9.71% and the inhibition [24] was 0%. The inhibition [25] was 7.04%, the inhibition [26] was 4.77% and the inhibition [27] was 14.2%. It also gave an inhibition [28] of 2.12%, an inhibition [29] of 1.64% and an inhibition [30] of 91.1%. The inhibition [31] was -5.97%, the pEC50 [32] was 7.40 and the pEC50 [33] was 6.77. It also gave a Stability [34] of 95.9%, a fraction unbound at 10 µM [35] of 0.23 and a Stability [36] of 42.9%. The concentration at 2 h [37] was 350 nM.
